TRPC4 act: activators of mouse TRPC4 channel, primary screen, Fluo4 calcium, HEK293 TRPC4beta/mu-opioid cells; Fluo4 calcium fluorescence; stronger effect = higher value; AID 2237, 2010; B-score at 10 µM; 310,000 tested, 0.49% active;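 active means B-score above 5 SD of library B-scores, and initial fluorescence ratio not above library mean plus 5 SD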;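 further: positive B-score marks a calcium rise read as TRPC4 activation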
Target sequence (Q9QUQ5 whole entry, looked up): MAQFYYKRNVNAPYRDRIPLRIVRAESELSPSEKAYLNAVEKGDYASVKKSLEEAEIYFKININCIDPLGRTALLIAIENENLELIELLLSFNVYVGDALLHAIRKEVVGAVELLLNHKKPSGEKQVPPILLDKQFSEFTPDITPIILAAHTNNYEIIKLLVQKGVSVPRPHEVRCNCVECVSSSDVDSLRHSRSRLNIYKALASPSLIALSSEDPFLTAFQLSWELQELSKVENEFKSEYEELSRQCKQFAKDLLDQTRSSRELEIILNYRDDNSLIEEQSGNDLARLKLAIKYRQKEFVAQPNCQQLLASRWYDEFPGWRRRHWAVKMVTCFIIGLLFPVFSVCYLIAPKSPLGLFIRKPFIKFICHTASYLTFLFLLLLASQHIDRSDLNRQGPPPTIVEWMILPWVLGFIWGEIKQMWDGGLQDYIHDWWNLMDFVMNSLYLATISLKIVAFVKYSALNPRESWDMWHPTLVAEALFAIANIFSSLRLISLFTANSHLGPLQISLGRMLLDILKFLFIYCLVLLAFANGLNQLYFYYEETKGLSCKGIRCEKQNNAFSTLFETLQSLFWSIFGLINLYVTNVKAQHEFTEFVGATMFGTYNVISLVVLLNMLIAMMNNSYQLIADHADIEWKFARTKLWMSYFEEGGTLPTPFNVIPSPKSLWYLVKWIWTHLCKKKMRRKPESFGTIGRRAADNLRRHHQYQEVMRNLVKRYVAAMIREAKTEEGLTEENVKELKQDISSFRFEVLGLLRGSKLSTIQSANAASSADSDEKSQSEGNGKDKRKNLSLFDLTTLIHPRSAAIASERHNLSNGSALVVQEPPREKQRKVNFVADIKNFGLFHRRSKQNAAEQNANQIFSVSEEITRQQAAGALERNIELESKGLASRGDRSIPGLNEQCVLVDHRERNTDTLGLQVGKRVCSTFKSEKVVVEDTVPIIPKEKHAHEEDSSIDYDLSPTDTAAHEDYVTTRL
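Assay system – TRPC4beta and mu-opioid receptor HEK293 stable cells · Measured by – Fluo4 fluorescence, kinetic · Schedule – dye loading 45 min room temperature, 110 s kinetic read · Read-out – B-scored integrated calcium fluorescence ratio · Controls – buffer and maximal DAMGO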
TRPC6 inh: mouse TRPC6 channel inhibitors, primary screen, cell-based, HEK293, membrane potential dye | Short transient receptor potential channel 6 (Mus musculus), Q61143 | ACh-evoked depolarization; stronger effect = lower value | B-score at 10 µM | 310,000 tested, 1.1% active;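 active means B-score under library mean minus 3 SD, initial fluorescence not abnormally high, positive integrated signal ratio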;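 further: B-score derived from integrated fluorescence ratio over the kinetic read; more negative B-score means stronger inhibition of depolarization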
TRPC4 potent: positive allosteric modulators of TRPC4, primary screen, cell-based, mouse TRPC4beta, HEK293 mu-opioid, Fluo-4 calcium | Short transient receptor potential channel 4 (Mus musculus), Q9QUQ5 | B-score at 10 µM | 310,000 tested, 0.42% active | DAMGO EC20, Fluo-4 Ca2+ flux; stronger effect = higher value;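 active means B-score of calcium response area above 5 SD of library B-scores, with initial fluorescence ratio within 5 SD of library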;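 further: B-score of integrated fluorescence ratio over time as area under calcium response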
TRPC4 block: inhibitors of mouse TRPC4 channel, primary screen, Fluo4 calcium, HEK293 TRPC4beta/mu-opioid cells; Short transient receptor potential channel 4 (Mus musculus), Q9QUQ5; DAMGO-evoked Fluo4 calcium flux; stronger effect = lower value; B-score at 10 µM; 300,000 tested, 0.39% active;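 active means B-score over 3 SD under the library average, no early fluorescence shift, positive overall ratio signal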
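System: stable TRPC4beta/mu-opioid receptor HEK293 cells; Dosing: single-point compound dosing; Measured by: Fluo4 Ca2+ flux fluorescence; Read-out basis: per-well B score of integrated baseline-normalized Fluo4 ratio.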
CR mimetic SO: reduction of superoxide in aged yeast, primary screen, HTS; S. cerevisiae aged cells, superoxide DHE fluorescence; stronger effect = lower value; superoxide response (% of plate mean), % at 10 µM; 330,000 tested, 0.18% active; AID 2690, 2010;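 active means superoxide response under a set limit, about three screen SD below normal, cut at about 65% in these data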;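 further: yeast aged for seven days with compound at 30 °C before DHE staining; 100% = average MFI of all compound-treated wells on the plate with controls excluded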
TRPC6 act: mouse TRPC6 channel activators, primary screen, cell-based, HEK293, membrane potential dye | Short transient receptor potential channel 6 (Mus musculus), Q61143 | 310,000 tested, 0.13% active | B-score at 10 µM | HEK293-TRPC6 membrane potential dye fluorescence; stronger effect = higher value;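 active means B-score of the integrated fluorescence ratio above library mean plus 3 SD, and starting fluorescence ratio within library mean plus 5 SD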;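 further: higher score means more depolarization so channel activation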
* hit, by the source's call. Compounds with a hit are over-represented: about 2.3% of the library has one in this group of screens.

O=C(COC(=O)Cc1ccc(Cl)cc1)Nc1cc(S(=O)(=O)N2CCOCC2)ccc1N1CCCC1 was read as TRPC4 act inactive, TRPC6 inh inactive, TRPC4 potent inactive, TRPC4 block inactive, CR mimetic SO 104 and TRPC6 act inactive.
CCC(C)NC(=O)Cn1c(=O)sc2ccccc21 (centres undefined) was read as TRPC4 act inactive, TRPC6 inh inactive, TRPC4 potent inactive, TRPC4 block inactive, CR mimetic SO 81 and TRPC6 act inactive.
For CC1CCC(C(C)C)C(OC(=O)Cn2c(-c3ccc(F)cc3)[n+](C)c3ccccc32)C1 (centres undefined) the results were CR mimetic SO 102.
O=C(NCCc1ccccn1)c1ccc(OC2CCN(CCc3ccccc3)CC2)cc1 was read as TRPC4 act 66*, TRPC6 inh inactive, TRPC4 potent inactive, TRPC4 block inactive, CR mimetic SO 110 and TRPC6 act inactive.
CCN1CCN(C(=O)c2ccc3c(c2)N(Cc2ccccc2)C(=O)c2ccccc2S3(=O)=O)CC1 was read as TRPC4 act inactive, TRPC6 inh inactive, TRPC4 potent inactive, TRPC4 block inactive, CR mimetic SO 97 and TRPC6 act inactive.
`CCCC(=O)N1CCc2cc(-c3nc(N)sc3C)ccc21` gave TRPC4 act 101*, TRPC6 inh inactive, TRPC4 potent inactive, TRPC4 block inactive, CR mimetic SO 89 and TRPC6 act inactive.
CCOC(=O)C1(CCOc2ccccc2)CCN(Cc2ccc(COC)o2)CC1 was read as TRPC4 act inactive, TRPC6 inh inactive, TRPC4 potent inactive, TRPC4 block inactive, CR mimetic SO 102 and TRPC6 act inactive.
For COc1ccc(NC(=O)CCc2nc(-c3ccc(C)cc3)no2)c(OC)c1 the results were TRPC4 act inactive, TRPC6 inh inactive, TRPC4 potent inactive, TRPC4 block inactive, CR mimetic SO 88 and TRPC6 act inactive.
For COC(=O)c1cccc(Oc2nc3c(c(=O)n(C)c(=O)n3C)n2C(C)C)c1 the results were TRPC4 act inactive, TRPC6 inh inactive, TRPC4 potent inactive, TRPC4 block inactive, CR mimetic SO 104 and TRPC6 act inactive.
Screening CCCC(O)(c1ccc(Cl)cc1)C(CN1CCOCC1)c1ccccc1 (centres undefined) returned TRPC4 act inactive, TRPC6 inh inactive, TRPC4 potent inactive, TRPC4 block -5*, CR mimetic SO 95 and TRPC6 act inactive.
CCCN(CCC)CCCNC(=O)c1cc2c(=O)n(CC)c3ccccc3c2s1 was read as TRPC4 act 50*, TRPC6 inh inactive, TRPC4 potent inactive, TRPC4 block inactive, CR mimetic SO 100 and TRPC6 act inactive.
O=C(Nc1ccc(Cl)cc1)N1CCC(c2nc(-c3cccs3)no2)CC1 was read as TRPC4 act 137*, TRPC6 inh inactive, TRPC4 potent inactive, TRPC4 block inactive, CR mimetic SO 90 and TRPC6 act inactive.
CCOc1ccc(OCc2ccc(C(=O)N3CCCCC3)o2)cc1 was read as TRPC4 act inactive, TRPC6 inh inactive, TRPC4 potent 10*, TRPC4 block inactive, CR mimetic SO 112 and TRPC6 act inactive.
For O=C1CNC(=S)N1CCCc1ccccc1 the results were TRPC4 act inactive, TRPC6 inh inactive, TRPC4 potent inactive, TRPC4 block inactive, CR mimetic SO 95 and TRPC6 act inactive.
Screening CN1CC2(C(=O)c3ccccc3)CN(C)CC(C(=O)c3ccccc3)(C1)C2 returned TRPC4 act inactive, TRPC6 inh inactive, TRPC4 potent inactive, TRPC4 block inactive, CR mimetic SO 101 and TRPC6 act inactive.

Screens from PubChem BioAssay.
